Molecules are shown by their SMILES. Out of some 3,500 compounds screened, about 1,400 (40%) were called active. The set was probably picked from earlier hits. A selection follows. Values without a mark were called inactive.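 How the source made its calls: active means activation above the solvent-only control well mean plus 3 SD, averaged across control plates (cut at about 5.2% in these data); inactive means the rest.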

The test in a line: GAL4-VP16 luciferase reporter activation, counter-screen for SMARCA2 (BRM) activator project, cell-based, pG5luc, luminescence, high throughput (AID 686939). The settings on record: HEK293 GAL4-VP16 pG5luc reporter, at 9.1 µM, hits give high values, scaled: DMSO wells 0%, SAHA wells 100%. The procedure, abridged:
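System: 293 cells carrying GAL4-VP16 plus UAS-luciferase reporter. Quantity: 2,500 transfected 293 cells per well. Incubation: 24 h exposure, 37 °C, 5% CO2, One-Glo 15 min RT. Technique: luciferase luminescence after One-Glo reagent addition. Benchmarks: DMSO and SAHA.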
In general terms: Reporter assays use an easily measured gene product as a stand-in for the process of interest.
Turning to `CCCCNC(=O)C1CCC(CNS(=O)(=O)c2ccc(NC(C)=O)cc2)CC1` (centres undefined), the activation was 0.63%.

With `Cc1ccc(NC(=O)C(=O)NCc2ccco2)c(C)c1`, the activation is 5.75% (active). `CCOC(=O)c1sc2nc(CSc3ccccc3)[nH]c(=O)c2c1C`: the activation was 0.23%. For the compound `Cc1ccc(C(=O)Nc2nc3ccc(Cl)cc3s2)o1`, the activation is 7.07% (active).

For the compound `COc1ccc(NC(=O)c2sccc2SCC#N)cc1`, the activation was 2.71%. The figure for `N#Cc1ccccc1NC(=O)c1cccc(COc2ccc(Cl)cc2Cl)c1` is 21.9% (active); for `COc1ccc(Cn2c(C)c(C)c(C#N)c2NC(=O)Nc2ccc(F)cc2)cc1` it is -0.19%. For `Cc1noc(C)c1/C=N/Nc1ccc2ccccc2n1`, the activation is 11.4% (active). The result for `COc1ccc(/C(N)=N/OC(=O)Oc2ccccc2)cc1` reads -0.09%; that for `CCc1ccc(NC2Nc3cc(C)nn3S2)cc1` (centres undefined), 6.27% (active); that for `O=C(OCC(=O)c1cccs1)C1=COCCO1`, 7.73% (active).

With `CC1CCCCN1C(=S)NCc1ccccc1` (centres undefined), the activation is -0.22%. The figure for `CCCSC(=S)NC1CCS(=O)(=O)C1` (centres undefined) is -1.45%. Turning to `Cn1cccc1/C=N/NC(=O)c1ccc(OC(F)(F)C(F)F)cc1`, the activation is 3.99%. As to `Cc1ccsc1-c1nc(CSCC(=O)NCCN2CCCC2)c(C)o1`, the activation is 0.41%. The figure for `Cc1ccc(NC(=O)c2cnc(SCC(=O)NCC3CCCO3)n(C)c2=O)cc1` (centres undefined) is 3.55%; for `COc1ccc(N=C(C)c2sc3ccccc3c2O)cc1` it is 6.57% (active).

Take `Cc1ccc(C(=O)CSc2ccccc2C(=O)O)cc1`: the activation was 6.75% (active). As for `CC(C)(C)NC(=O)C(CCc1ccccc1)n1c(=O)c(-c2ccccc2)nc2ccccc21` (centres undefined), the activation is 0.34%. As to `CC(=O)c1ccc(NC(=O)c2sc3nc4n(c(=O)c3c2C)CCCCC4)cc1`, the activation was 9.18% (active). In the case of `CC1(C(=O)NS(=O)(=O)C2CC2)CCCN(C(=O)CSc2ccccc2)C1` (centres undefined), the activation was -0.05%. As to `FC(F)(F)c1cccc(-c2nc3ccccc3n2C(c2ccccc2)c2nc3ccccc3[nH]2)c1` (centres undefined), the activation was 4.89%.

With `Cc1ccc(-c2c(C)n([O-])c3c([n+]2=O)CCC3)cc1`, the activation is -0.96%. On to `Cc1ccnc(Nc2nc3ccccc3s2)n1`, for which the activation was 3.74%.

As to `CCN(CC)CCNC(=O)c1ccc(NC(=O)c2cc(-c3ccncc3)nc3ccccc23)cc1`, the activation was 1.61%.

Turning to `O=C(Nc1ccc(NC(=O)c2cccs2)cn1)c1ccco1`, the activation is 11.6% (active). As for `O=[N+]([O-])c1ccc2c(c1)Nc1nc3ccccc3nc1N2`, the activation was 10.8% (active). For the compound `O=C(C1CCC1)N1CCN(S(=O)(=O)c2ccc([N+](=O)[O-])cc2)CC1`, the activation is 0.6%. On to `CCCn1nc(C(=O)Nc2ccc3nc(C)sc3c2)c2ccccc2c1=O`, for which the activation is -0.78%. Turning to `Cc1ccccc1C1=N/C(=C/c2cccnc2)C(=O)O1`, the activation is 0.55%.

Consider `CCCCc1ccc(NC(=S)N2CCCC(CO)C2)cc1` (centres undefined), for which the activation is 10.3% (active). As to `CCOC(=O)Nc1ccc(NC(=O)OCC)cc1`, the activation was 2.67%.

For the compound `CCOC(=O)c1c(C)[nH]c(C2=NNC(=NC(C)COC)SC2)c1C` (centres undefined), the activation was 8.27% (active).

Turning to `CCN(CC)C(=O)c1sc2nc(-c3ccccc3)ccc2c1N`, the activation was 11.2% (active). For `Cc1ccc(NC(=O)c2cc3ccccc3o2)cc1`, the activation is 4.91%.

Consider `CC(C)(C)C(=O)CSc1nc2ccccc2o1`, for which the activation is 5.87% (active).

For the compound `CN(C)CCNC(=O)c1ccc(Cl)c2cc3ccccc3nc12`, the activation was 10.7% (active).

Regarding `COC(=O)C1C(=O)c2c([nH]c(C(=O)OCCSC)c2C)CC1C` (centres undefined), the activation is 11.8% (active). For the compound `O=C(N[C@H]1CC[C@H](CC(=O)N2CCCCC2)O[C@@H]1CO)c1cccc(F)c1`, the activation was 0.09%.

(Values after PubChem BioAssay AID686939 (The Scripps Research Institute Molecular Screening Center, 2013).)
